M1 agonist – M1 muscarinic receptor agonism | AID 626 | B-score at 10 µM | CHO-M1 cells, Fluo-4 calcium fluorescence, agonist mode; hits give high values | actives 3% (n = 64,000);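 active means fluorescence rise, raw or as B-score row- and column-corrected plate score, outside the 99.7% band of its plate's samples, either direction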
M1 antag – M1 muscarinic receptor (rat) antagonism; AID 628; B-score at 10 µM; actives 3.4% (n = 64,000); CHO-M1 cells, Fluo-4 calcium, ACh EC80 antagonist mode; hits give low values;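 active means calcium fluorescence response, raw or row-and-column corrected B-score, differing from the plate sample mean either way at a set confidence level, mostly lower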
Target sequence (P08482 whole entry, looked up): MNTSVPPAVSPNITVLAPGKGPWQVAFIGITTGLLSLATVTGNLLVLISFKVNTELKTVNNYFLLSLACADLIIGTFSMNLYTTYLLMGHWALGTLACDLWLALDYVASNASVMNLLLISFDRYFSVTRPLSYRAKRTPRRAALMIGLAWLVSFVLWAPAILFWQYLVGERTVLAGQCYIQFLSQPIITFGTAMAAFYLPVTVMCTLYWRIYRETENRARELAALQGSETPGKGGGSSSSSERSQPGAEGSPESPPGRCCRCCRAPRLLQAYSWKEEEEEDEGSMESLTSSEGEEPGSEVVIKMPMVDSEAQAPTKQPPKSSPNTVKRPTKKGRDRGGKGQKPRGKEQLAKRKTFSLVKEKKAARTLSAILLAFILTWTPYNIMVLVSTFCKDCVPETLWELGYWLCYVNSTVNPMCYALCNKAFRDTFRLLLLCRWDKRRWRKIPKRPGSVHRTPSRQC
mHtt clearance – mutant huntingtin protein clearance | AID 853 | actives 0.42% (n = 47,000) | inhibition, % at 1.5 µM | HeLa Exon1htt(103Q)mCFP, aggregate imaging; zero = plate's median compound well;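 active means inhibition of aggregate fluorescence above about 70%, also judged a hit by eye on the cell image, limit read from the data, passing the limit was not always enough; inconclusive means no rule stated for this call; inactive means not judged a hit on image review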;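 further: cells exposed to compound for three days before fixation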
D1 allo mod – allosteric modulators of human D1 dopamine receptor. HEK293 D1, CRE-luciferase, dopamine EC30 potentiation; actives deviate in either direction. actives 5.9% (n = 58,000). B-score at 10 µM. P21728;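 active means luminescence count or its row- and column-corrected plate score outside the 99.7% band of the plate's sample wells, on either side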
RORA act – RORA (human) activation; P35398; CHO-K1 Gal4-RORA LBD luciferase reporter, luminescence; percent increase over mock-subtracted basal signal; activation, % at 10 µM; actives 1.5% (n = 65,000); AID 560;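 active means activation above the mean of all tested compounds plus 3 SD, cut at about 49% in these data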;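 further: 0% = DMSO-treated RORA cells and 100% = added signal equal to DMSO minus mock-transfected cells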
SF-1 act – activates the human nuclear receptor SF-1 | CHO-K1 Gal4-SF-1 LBD luciferase reporter; % increase over DMSO SF-1-specific signal | AID 522 | actives 1.9% (n = 65,000) | activation, % at 10 µM | Q13285;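 active means activation above the mean activation of all tested compounds plus 3 SD, cut at about 50% in these data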
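Material: Transient Gal4-SF-1 LBD reporter, CHO-K1 | Input: 4,000 cells/well | Dosing: One dose, 10 µM compound, 1% DMSO | Incubation: 20 h compound treatment, 37 °C | Detection: SteadyLite luciferase luminescence | Evaluation: Percent activation relative to DMSO median and mock-transfected background | Benchmarks: DMSO-treated SF-1-transfected cells as negative, DMSO-treated mock-transfected cells lacking SF-1 as background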
M1 antag confirm – confirmation of rat M1 muscarinic receptor antagonists; shares compounds with M1 antag; CHO-M1 cells, Fluo-4 calcium, ACh EC80 antagonism; hits give low values; calcium response (max-min fluorescence) at 10 µM; actives 43% (n = 1,700);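 active means calcium response below the same-plate mean of wells given acetylcholine alone at its 80%-effect dose, minus 3 SD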;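 further: raw fluorescence intensity difference in arbitrary instrument units and not normalized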
mGluR4 antag – mGluR4 (human) activity, M1 antagonist secondary assay | AID 678 | actives 0.9% (n = 1,700) | shares compounds with M1 antag | CHO-mGluR4 calcium flux, Fluo-4 fluorescence, glutamate EC80; hits give low values | fluorescence response (max-min) at 10 µM;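 active means fluorescence response below the plate's average for near-maximal glutamate wells, less 3 SD of those wells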;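 further: raw unnormalized fluorescence span taken in the window right after glutamate addition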
* hit, by the source's call; u = inconclusive; x = not tested or not shown. Most compounds without a hit are left out; they make up all but 11% or so of the library.

SMILES	M1 agonist	M1 antag	mHtt clearance	D1 allo mod	RORA act	SF-1 act	M1 antag confirm	mGluR4 antag
CCOC(=O)c1c(NC(=O)CSc2nnnn2C)sc(C)c1C	0.65	-0.81	20	1.7	-11	-10	x	x
CCOCCCNC(=O)C(NC(=O)C1CCC(=O)N1)c1ccc(C)cc1 (configuration not stated)	0.32	-0.48	-13	0.017	0	6	x	x
Clc1cccc(-c2nnc(-c3ccccc3)o2)c1	-0.33	-1.7*	-49	x	26	8	699	252
Cc1cc(/C=N/n2cnnc2)c(C)n1-c1ccc(OCc2ccc(F)cc2)cc1	0.4	-2.4*	x	-2.6	-70	-86	503*	247
NCCCCCc1nnc(SCc2cccc(Cl)c2)o1	-0.35	-5.2*	-12	-1.6	-15	-16	415*	282
Cn1c(SCCN2CCCCC2)nnc1-c1ccccc1Br	1	-2*	-38	0.068	15	-4	561*	249
COc1ccccc1-c1nnc(SCC(=O)O)n1C	-0.54	-0.22	x	0.69	-8	-4	x	x
CCOC(=O)c1[nH]c2ccc(Br)cc2c1NC(=O)CCN1CCC(C(=O)OCC)CC1	-0.48	-5.2*	x	-0.5	-9	-7	408*	247
Nc1nc(SCc2nc(-c3ccccc3)no2)[nH]c(=O)c1-c1ccccc1	x	x	61	x	x	x	x	x
CC(C)c1nc2oc3c(N4CCNCC4)ncnc3c2c2c1CCC2	-1	-2.9*	x	-1.9	26	15	292*	243
O=S(=O)(c1ccccc1)c1nc(-c2ccccc2)oc1NCc1cccnc1	-0.41	-0.0066	x	2	4	-12	x	x
CC(=O)c1cn(CC(=O)Nc2ccc(C)cc2C)c2ccccc12	x	x	25	x	x	x	x	x
COC(=O)Nc1sccc1C(=O)Nc1sccc1C(=O)OC	-0.065	0.92	-20	x	-11	3	x	x
CCCCOc1ccc(C(=O)NC)cc1	-0.77	0.64	12	-0.064	-10	-7	x	x
N#Cc1c(-n2cccc2/C=N/O)sc2c1CCCC2	-0.26	-7*	x	-0.18	9	-1	248*	187
O=C(COC(=O)C1CC2C=CC1C2)Nc1ccc2c(c1)OC(F)(F)O2 (configuration not stated)	-0.6	0.13	5	1	-13	3	x	x
COc1cc2c(cc1OC)-c1cc(NC3CCCCC3)nc(=O)n1CC2	0.39	1.1	x	x	9	15	x	x
O=C(NCc1ccccn1)C1CCCN(S(=O)(=O)c2cccc3nsnc23)C1 (configuration not stated)	-0.19	0.038	x	2.4	16	-1	x	x
Cn1c(=O)oc2cc(S(=O)(=O)NC(Cc3ccccc3)C(=O)N3CCCCC3)ccc21 (configuration not stated)	0.07	0.2	x	x	-6	17	x	x
Cc1cc(C)n(-c2nncn2/N=C/c2ccccc2F)n1	-1	-3.3*	43	-0.14	-3	-8	576	233
CCOC(=O)C1C(C#N)=C(N)OC(C)=C1c1ccncc1 (configuration not stated)	-0.79	-1.1	x	-0.028	-10	3	x	x
CCOC(=O)C1CCCN(c2c(NCCCN(CC)c3cccc(C)c3)c(=O)c2=O)C1 (configuration not stated)	-0.027	-5.2*	x	x	-28	0	566	225
COc1ccc(NC(=O)N[C@@H](CCSC)C(=O)O)cc1Cl	x	x	-2	-0.76	19	-11	x	x
CCOC(=O)Nc1ccc2c(c1)N(C(=O)OCCN(C)C)c1ccccc1CC2	3.4	-3.3*	x	-0.8	-2	8	294*	220
CC(=O)CC(=O)NC(=NC1CCCCC1)Nc1nc(C)cc(C)n1	-0.56	-2.9*	-50	-0.33	9	16	643	201
SMILES	M1 agonist	M1 antag	mHtt clearance	D1 allo mod	RORA act	SF-1 act	M1 antag confirm	mGluR4 antag
COC(=O)C1=C(N)Oc2cc(C)n(CCc3ccccc3)c(=O)c2C1c1cccnc1 (configuration not stated)	-0.49	-0.37	x	-1.5	-5	0	x	x
Cc1ccc(-c2ccc(/C=N/c3ncn[nH]3)o2)cc1Cl	0.51	0.83	-18	-2.4	5	3	x	x
O=C(Nc1ccc(S(=O)(=O)N2CCCCCC2)cc1)C1CCCO1 (configuration not stated)	-0.0033	-3.2*	13	-0.73	-15	-7	654	218
CCCC(O)(CCN1CCCCC1)c1ccc(OCC)cc1 (configuration not stated)	x	x	-18	x	x	x	x	x
CC1CCN(C(=O)c2scc3c2OCCO3)CC1	-0.31	0.11	x	-1.2	5	-12	x	x
CC(C)(C)c1[nH]nc2c1C(c1ccncc1)C(C#N)=C(N)O2 (configuration not stated)	1.1	1.3	-36	0.88	11	-16	x	x
COc1ccc(-n2cnnc2SCC(=O)N(C)C2CCS(=O)(=O)C2)cc1 (configuration not stated)	-0.19	0.044	x	0.13	-1	3	x	x
CCOC(=O)c1[nH]c2ccc(OC)cc2c1NC(=O)CCN1CCCC(C)C1 (configuration not stated)	0.15	-3.6*	x	x	-12	-10	370*	242
Fc1ccccc1Cn1nnc2c(NCCc3ccccn3)ncnc21	-0.79	-0.83	x	2.2	10	-1	x	x
Cc1ccc(NC(=O)c2ccco2)c(NC(=O)c2cccs2)c1	0.068	-3.9*	-69	0.064	-13	-3	534	206
O=S(=O)(Nc1ccccn1)c1ccc(Cl)cc1	0.14	1.3	x	1.3	-3	-4	x	x
COc1cc(OC)cc(C(=O)Nc2cccc(NC(C)=O)c2)c1	-0.81	-3.6*	x	x	-7	-1	666	242
COC(=O)/C=c1/s/c(=C(\C#N)C(=O)NCc2ccco2)n(-c2ccccc2)c1=O	0.78	-2.2*	x	x	-5	2	669	218
O=C(Oc1ccc(OC(=O)N2CCCCC2)cc1)c1ccccc1	-0.083	-2.9*	27	-0.46	2	7	237*	293
Cc1cc(C(C)(C)C)cc(C)c1CC1=NCCN1	-0.012	-8.4*	x	-0.17	-12	0	412*	244
O=C(Nc1ncc2c(n1)CC(c1ccco1)CC2=O)c1ccccc1 (configuration not stated)	-2.1	-0.023	x	0.37	42	26	x	x
CC(C)C[C@H](NC(=O)OC(C)(C)C)c1nnc(SCC(=O)Nc2ccc(Br)cc2)o1	0.019	-3.1*	-8	0.45	24	5	555	182
CCC(=Nc1ccc(Cc2ccncc2)cc1)c1c(O)n(C)c(=O)n(C)c1=O	7.7	-2.9*	-53	-0.48	-13	-15	548*	224

Assay outcomes as filed in PubChem BioAssay.
